ChEMBL document CHEMBL4725271, “Design and synthesis of pyrazolo[3,4-d]pyrimidinone derivatives: Discovery of selective phosphodiesterase-5 inhibitors” (Bioorg Med Chem Lett, 2020)

What was measured:
[1] = target: cGMP-specific 3',5'-cyclic phosphodiesterase (Homo sapiens, UniProt O76074); assay: Inhibition of PDE5 (unknown origin)
Corpus cavernosum [2] = assay: Induction of smooth muscle relaxation in male albino rat corpus-cavernosum assessed as reduction in phenylephrine-induced contraction; assay type: functional, tissue-based
Corpus cavernosum [3] = assay: Induction of smooth muscle relaxation in male albino rat corpus-cavernosum assessed as reduction in phenylephrine-induced contraction relative to sildenafil; assay type: functional
In short: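 Isolated penile corpus cavernosum strips from adult male albino rats anaesthetized with sodium pentobarbital (50mg/kg, i.v.), held in Krebs-Henseleit solution at 37°C aerated with carbogen under 1g initial tension. Equilibrated ~90 min with solution renewed every 15 min. Cumulative concentration-response curves in phenylephrine-contracted tissue, recorded isometrically.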

| IC50 [1] [nM] | EC50 (Corpus cavernosum [2]) [nM] | Compound | Emax (Corpus cavernosum [3]) [%] |
| --- | --- | --- | --- |
| 6.6 |  | COc1ccc(CNc2nc(N3CCC[C@H]3CO)ncc2C(=O)NCCCO)cc1Cl |  |
| 2.1 |  | COc1ccc(CNc2nc(OCc3ccccn3)ncc2C(=O)OCc2ccccn2)cc1Cl |  |
| 4.2 |  | COc1ccc(CNc2nc(OCc3ccccn3)ncc2C(=O)OCc2ncccn2)cc1Cl |  |
| 2.7 |  | COc1ccc(CNc2nc(OCc3ccccn3)ncc2C(=O)NCc2ccccn2)cc1Cl |  |
| 15 |  | COCCCNC(=O)c1cnc(OCc2ccccn2)nc1NCc1ccc(OC)c(Cl)c1 |  |
| 5.6 |  | COc1ccc(CNc2nc(OCc3ccccn3)ncc2C(=O)NCCN2CCOCC2)cc1Cl |  |
| 13 |  | COc1ccc(CNc2nc(OCc3ccccn3)ncc2C(=O)NCCCO)cc1Cl |  |
| 12 |  | COc1ccc(CNc2nc(OCc3ccccn3)ncc2C(=O)NCCCCO)cc1Cl |  |
| 32 |  | COc1ccc(CNc2nc(N(C)CCO)ncc2C(=O)NCc2ccccn2)cc1Cl |  |
| 59 |  | COc1ccc(CNc2nc(N3CCC(O)CC3)ncc2C(=O)NCc2ccccn2)cc1Cl |  |
| 1.8 |  | COc1ccc(CNc2nc(N3CCC[C@H]3CO)ncc2C(=O)N[C@H]2CC[C@H](O)CC2)cc1Cl |  |
| 6.5 |  | COc1ccc(CNc2nc(N3Cc4ccccc4C[C@@H]3CO)ncc2C(=O)NCc2ccccn2)cc1Cl |  |
|  | 338 | O=c1[nH]c(-c2ccccc2O)nc2c1cnn2-c1ccc(Br)cc1 | 167 |
| 32 |  | COc1ccc(CNc2nc(N3CCO[C@H](CO)C3)ncc2C(=O)NCc2ccccn2)cc1Cl |  |
|  | 6800 | Nc1ccccc1NCc1nc2c(cnn2-c2ccccc2)c(=O)[nH]1 | 113 |
| 85 |  | COc1ccc(CN(C)c2nc(OCc3ccccn3)ncc2C(=O)NCc2ccccn2)cc1Cl |  |
| 6.1 |  | COc1ccc(CNc2nc(N3CCC[C@H]3CO)ncc2C(=O)NC[C@@H]2CN(C)CCO2)cc1Cl |  |
|  | 630 | CCCCOc1ccccc1-c1nc2c(cnn2-c2ccccc2)c(=O)[nH]1 | 170 |

| IC50 [1] [nM] | EC50 (Corpus cavernosum [2]) [nM] | Compound | Emax (Corpus cavernosum [3]) [%] |
| --- | --- | --- | --- |
|  | 223 | O=C(O)c1ccccc1OCc1nc2c(cnn2-c2ccccc2)c(=O)[nH]1 |  |
| 1.2 |  | COc1ccc(CNc2nc(N3CCC[C@@H]3CO)ncc2C(=O)NCc2ccccn2)cc1Cl |  |
|  | 830 | CCCOc1ccccc1-c1nc2c(cnn2-c2ccc(Br)cc2)c(=O)[nH]1 | 140 |
|  | 280 | CC(C)Oc1ccccc1-c1nc2c(cnn2-c2ccc(Br)cc2)c(=O)[nH]1 |  |
| 54 |  | COc1ccc(CNc2nc(N3CCCC[C@H]3CO)ncc2C(=O)NCc2ccccn2)cc1Cl |  |
|  | 250 | O=c1[nH]c(CNc2ccccc2O)nc2c1cnn2-c1ccccc1 | 125 |
|  | 500 | CC(C)Oc1ccccc1-c1nc2c(cnn2-c2ccccc2)c(=O)[nH]1 | 130 |
| 12 |  | COc1ccc(CNc2nc(OCc3ccccn3)ncc2C(=O)Nc2ncccn2)cc1Cl |  |
| 3.5 |  | COc1ccc(CNc2nc(OCc3ccccn3)ncc2C(=O)N[C@H]2CC[C@@H](O)CC2)cc1Cl |  |
|  | 100 | COC(=O)c1ccccc1OCc1nc2c(cnn2-c2ccccc2)c(=O)[nH]1 | 130 |
|  | 4.89 | CCCCOc1ccccc1-c1nc2c(cnn2-c2ccc(Br)cc2)c(=O)[nH]1 | 160 |
|  | 5050 | O=c1[nH]c(CNc2ccccc2O)nc2c1cnn2-c1ccc(Br)cc1 | 133 |
| 63 |  | COc1ccc(CNc2nc(N3CCCC[C@H]3CO)ncc2C(=O)NCc2ncccn2)cc1Cl |  |
|  | 707 | Nc1ccccc1NCc1nc2c(cnn2-c2ccc(Br)cc2)c(=O)[nH]1 | 148 |
|  | 500 | O=c1[nH]c(-c2ccccc2O)nc2c1cnn2-c1ccccc1 | 93 |
|  | 234 | CCCOc1ccccc1-c1nc2c(cnn2-c2ccccc2)c(=O)[nH]1 | 150 |
| 25 |  | COc1ccc(CN=c2[nH]c(N3CCC[C@H]3CO)ncc2C(=O)NCc2ncccn2)cc1Cl (stereo in doubt; T5) |  |
| 5.2 |  | COc1ccc(CN=c2[nH]c(N3CCC[C@H]3CO)ncc2C(=O)NCc2ncccn2)cc1Cl (stereo in doubt; T6) |  |
